The values that follow come from ChEMBL document CHEMBL4334454, “Alkaloids Purified from Aristotelia chilensis Inhibit the Human α3β4 Nicotinic Acetylcholine Receptor with Higher Potencies Compared with the Human α4β2 and α7 Subtypes” (J Nat Prod, 2019).

The source made the active and inactive calls. No cut-off for these calls is given here.

What all share (format): cell-based
Assay [1] addresses T1, Neuronal acetylcholine receptor; alpha4/beta2 (Homo sapiens, UniProt P17787+P43681). Put plainly: Agonist activity at human AChR alpha4beta2 transfected in human HEK293 cells assessed as increase in calcium influx incubated for 1 hr by fluo-4 dye based assay.
Assay [2] deals with T2, Neuronal acetylcholine receptor subunit alpha-7 (Homo sapiens, UniProt P36544). The experiment in a line: Agonist activity at human AChR alpha7 transfected in rat GH3 cells assessed as increase in calcium influx incubated for 1 hr by fluo-4 dye based assay.
Assay [3] deals with T3, Neuronal acetylcholine receptor; alpha3/beta4 (Homo sapiens, UniProt P30926+P32297). The experiment in a line: Antagonist activity at human AChR alpha3beta4 transfected in human HEK293 cells assessed as decrease in epibatidine-induced calcium influx incubated for 1 hr by fluo-4 dye based assay.
Assay [4] concerns the target T1, Neuronal acetylcholine receptor; alpha4/beta2. The experiment in a line: Antagonist activity at human AChR alpha4beta2 transfected in human HEK293 cells assessed as decrease in epibatidine-induced calcium influx incubated for 1 hr by fluo-4 dye based assay. The method in brief:
(§1)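 HEK293-hα3β4 or HEK293-hα4β2 cells were seeded 72 h ahead, kept in HBSS/1% FBS (pH 7.4) 16–24 h, and loaded with Fluo-4 plus 2.5 mM probenecid for 1 h at 37 °C. After washing, cells were pretreated 5 min with alkaloid at varied concentrations. 0.1 μM (±)-epibatidine was then added while fluorescence (488/510 nm) was recorded for 78 s. Responses were normalized to the maximal epibatidine response, mean ± SD (n = 3). IC50 and nH came from concentration–response curves.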

Assay [5] addresses T2, Neuronal acetylcholine receptor subunit alpha-7. Put plainly: Antagonist activity at human AChR alpha7 transfected in rat GH3 cells assessed as decrease in epibatidine-induced calcium influx incubated for 1 hr by fluo-4 dye based assay. The method in brief:
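GH3-hα7 cells were seeded 72 h ahead, kept in HBSS/1% FBS (pH 7.4) 16–24 h, and loaded with Fluo-4 plus 2.5 mM probenecid for 1 h at 37 °C. After washing, cells were pretreated 5 min with varied alkaloid concentrations. 1.0 μM (±)-epibatidine was then added while fluorescence (488/510 nm) was recorded for 78 s. Data were normalized to the maximal epibatidine response, mean ± SD (n = 3). IC50 and nH were fitted.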

Assay [6] is filed under the species Homo sapiens. The experiment in a line: Selectivity index, ratio of IC50 for human AChR alpha4beta2 transfected in human HEK293 cells to IC50 for human AChR alpha3beta4 transfected in human HEK293 cells.
For assay [7], the species on record is Homo sapiens. Put plainly: Selectivity index, ratio of IC50 for human AChR alpha7 transfected in rat GH3 cells to IC50 for human AChR alpha3beta4 transfected in human HEK293 cells.
Assay [8] has as its target T1, Neuronal acetylcholine receptor; alpha4/beta2. The experiment in a line: Antagonist activity at human AChR alpha4beta2 transfected in human HEK293 cells assessed as decrease in epibatidine-induced calcium influx at 10 to 100 uM incubated for 1 hr by fluo-4 dye based assay relative to control. In short, it runs like this: as §1
In assay [9] the target is T2, Neuronal acetylcholine receptor subunit alpha-7. The experiment in a line: Antagonist activity at human AChR alpha7 transfected in […] cells assessed as decrease in epibatidine-induced calcium influx at 10 to 100 uM incubated for 1 hr by fluo-4 dye based assay relative to control.
In assay [10] the target is T3, Neuronal acetylcholine receptor; alpha3/beta4. Put plainly: Antagonist activity at human AChR alpha3beta4 transfected in human HEK293 cells assessed as decrease in epibatidine-induced calcium influx at 100 uM incubated for 1 hr by fluo-4 dye based assay relative to control. In short, it runs like this: as §1

T1 sequence (P17787 whole entry): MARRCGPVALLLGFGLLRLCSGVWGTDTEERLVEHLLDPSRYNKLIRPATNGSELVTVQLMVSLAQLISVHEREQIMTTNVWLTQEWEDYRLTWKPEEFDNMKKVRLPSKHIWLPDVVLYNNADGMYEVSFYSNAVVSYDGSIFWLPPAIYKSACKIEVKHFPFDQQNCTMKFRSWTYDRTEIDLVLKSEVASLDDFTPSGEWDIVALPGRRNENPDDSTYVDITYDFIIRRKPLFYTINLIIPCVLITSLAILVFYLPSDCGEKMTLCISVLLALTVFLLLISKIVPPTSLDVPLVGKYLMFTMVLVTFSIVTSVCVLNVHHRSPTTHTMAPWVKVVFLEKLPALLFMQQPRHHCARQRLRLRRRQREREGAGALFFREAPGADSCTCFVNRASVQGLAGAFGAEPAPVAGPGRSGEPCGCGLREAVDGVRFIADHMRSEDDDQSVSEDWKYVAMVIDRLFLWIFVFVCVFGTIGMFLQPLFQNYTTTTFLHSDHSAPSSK
T1 sequence (P43681 whole entry): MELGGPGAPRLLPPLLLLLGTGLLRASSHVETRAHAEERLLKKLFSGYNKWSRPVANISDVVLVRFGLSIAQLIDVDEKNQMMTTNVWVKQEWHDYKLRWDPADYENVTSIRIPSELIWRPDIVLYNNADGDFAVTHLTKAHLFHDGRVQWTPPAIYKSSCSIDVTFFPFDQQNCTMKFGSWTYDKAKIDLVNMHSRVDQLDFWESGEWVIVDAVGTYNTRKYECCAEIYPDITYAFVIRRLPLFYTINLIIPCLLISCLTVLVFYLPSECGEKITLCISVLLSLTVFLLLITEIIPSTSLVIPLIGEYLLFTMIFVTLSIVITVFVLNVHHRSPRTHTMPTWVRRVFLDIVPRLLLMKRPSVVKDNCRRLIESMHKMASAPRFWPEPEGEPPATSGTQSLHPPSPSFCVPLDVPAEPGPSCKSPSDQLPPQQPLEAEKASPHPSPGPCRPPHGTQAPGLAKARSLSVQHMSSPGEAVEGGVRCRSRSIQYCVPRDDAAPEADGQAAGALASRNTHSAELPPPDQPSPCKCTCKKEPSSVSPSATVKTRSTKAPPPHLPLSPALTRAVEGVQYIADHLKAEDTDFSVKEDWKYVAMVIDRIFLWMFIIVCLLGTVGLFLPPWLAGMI
T2 sequence (P36544 whole entry): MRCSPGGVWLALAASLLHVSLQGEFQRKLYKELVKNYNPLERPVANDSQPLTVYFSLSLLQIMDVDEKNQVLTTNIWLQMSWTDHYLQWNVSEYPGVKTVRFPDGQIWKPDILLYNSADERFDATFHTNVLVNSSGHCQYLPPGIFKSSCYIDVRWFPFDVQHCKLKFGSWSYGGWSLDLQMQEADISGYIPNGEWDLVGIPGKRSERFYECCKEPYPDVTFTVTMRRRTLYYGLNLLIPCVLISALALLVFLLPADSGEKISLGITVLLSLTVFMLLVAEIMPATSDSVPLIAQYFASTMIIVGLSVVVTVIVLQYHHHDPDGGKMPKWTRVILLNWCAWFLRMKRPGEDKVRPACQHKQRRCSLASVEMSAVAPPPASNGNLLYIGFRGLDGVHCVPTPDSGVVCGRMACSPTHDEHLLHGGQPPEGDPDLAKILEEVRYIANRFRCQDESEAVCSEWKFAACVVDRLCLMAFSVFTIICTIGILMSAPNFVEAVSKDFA
T3 sequence (P30926 whole entry): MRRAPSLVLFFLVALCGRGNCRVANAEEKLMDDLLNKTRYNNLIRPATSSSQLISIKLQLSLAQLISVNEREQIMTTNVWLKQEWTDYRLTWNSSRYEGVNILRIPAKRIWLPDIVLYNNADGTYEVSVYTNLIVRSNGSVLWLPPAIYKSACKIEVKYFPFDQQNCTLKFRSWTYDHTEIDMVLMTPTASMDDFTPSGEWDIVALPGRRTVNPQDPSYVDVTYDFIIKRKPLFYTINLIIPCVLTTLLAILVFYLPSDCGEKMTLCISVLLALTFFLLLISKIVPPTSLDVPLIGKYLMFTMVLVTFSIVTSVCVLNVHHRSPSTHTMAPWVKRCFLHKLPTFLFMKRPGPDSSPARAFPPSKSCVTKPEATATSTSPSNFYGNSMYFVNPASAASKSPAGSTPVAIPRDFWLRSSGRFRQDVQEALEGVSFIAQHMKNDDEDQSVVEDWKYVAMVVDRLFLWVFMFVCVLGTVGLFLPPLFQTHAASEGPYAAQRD
T3 sequence (P32297 whole entry): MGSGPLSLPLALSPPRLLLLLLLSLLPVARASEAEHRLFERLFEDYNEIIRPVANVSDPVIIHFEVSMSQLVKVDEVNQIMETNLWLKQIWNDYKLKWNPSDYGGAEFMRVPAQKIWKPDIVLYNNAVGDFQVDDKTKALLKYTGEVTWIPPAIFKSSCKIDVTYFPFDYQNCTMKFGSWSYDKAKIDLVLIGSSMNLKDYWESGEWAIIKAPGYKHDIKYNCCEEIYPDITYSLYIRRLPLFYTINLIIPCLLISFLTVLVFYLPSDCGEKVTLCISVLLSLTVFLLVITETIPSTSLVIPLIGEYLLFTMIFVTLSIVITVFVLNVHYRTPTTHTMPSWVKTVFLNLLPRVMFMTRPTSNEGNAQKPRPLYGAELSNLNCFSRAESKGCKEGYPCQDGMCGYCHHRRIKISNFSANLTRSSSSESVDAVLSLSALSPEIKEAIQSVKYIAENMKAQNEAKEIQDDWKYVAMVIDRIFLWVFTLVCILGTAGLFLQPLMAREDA

Take `CC1(C)N[C@@H]2Cc3c([nH]c4ccccc34)[C@]3(C)CC[C@H]1C[C@H]23`: the outcome in assay [1] and in assay [2] was inactive. Besides, the IC50 in [3] was 0.4 µM; in assay [4], 3.4 µM; in assay [5] (read-out: IC50), 27 µM. For the same molecule, the values for the Ratio IC50 in the assay filed under Homo sapiens [6] and in the assay filed under Homo sapiens [7] were 8.4 and 67.5, respectively. Also, the inhibition in assay [8] and in assay [9] was 100% in each case.

Take `CC1(C)[C@@H]2C[C@@H]3[C@H]4C[C@@]5(Nc6ccccc6[C@@H]5N41)[C@]3(C)CC2=O`: the result in assay [1] and in [2] was inactive. The IC50 in assay [3] was 167 µM; in assay [4], 145 µM; in assay [5] (gh3), “Not Active”. For the same molecule, the inhibition in assay [10] turned out to be 40%. The inhibition entry in [8] and in assay [9] was “inactive” throughout.

With `Clc1ccc(C2C[C@@H]3CC[C@H]2N3)cn1` (mixture of isomers), the result in [1] and in assay [2] was Active.

As to `CC1=CC[C@@H]2C[C@H]1[C@@H](c1ccnc3ccccc13)NC2(C)C`, the result in assay [1] and in assay [2] was inactive. In addition, the IC50 in assay [4] was 6.7 µM; in assay [5] (read-out: IC50), 45.3 µM.

The term IC50 denotes the midpoint of a concentration-inhibition curve. A word on the inhibition: it is the change of the read-out against control, counted positive when it falls.
